Laboratory results: ChEMBL document CHEMBL4673290, “Diazaspirononane Nonsaccharide Inhibitors of O-GlcNAcase (OGA) for the Treatment of Neurodegenerative Disorders” (J Med Chem, 2020)
Converted amounts (≈) assume the structure as drawn.

Columns and labels:
[1] = Inhibition of human recombinant full-length OGA transcript variant 1 expressed in HEK293T cells using FM-GlcNAc as substrate preincubated for 60 mins followed by addition of substrate and measured after 6 hrs by fluorescence assay
In short: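 Full-length human OGA, 2 nM, preincubated with compound for 60 min at room temperature. FM-GlcNAc substrate at 100 μM final, in 200 mM citrate/phosphate pH 7.2 with 0.005% Tween-20 and ≤1% DMSO. Run 6 h at room temperature, stopped with 500 mM carbonate pH 11.0. Fluorescence read at 485/538 nm. IC50 and Hill coefficient from least-squares fit, normalised to no-inhibitor and saturating reference controls.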

Protein O-GlcNAcase = Protein O-GlcNAcase (Homo sapiens, UniProt O60502); assay: Inhibition of OGA in HEK293 cells induced with human Tau […] mutant assessed as increase in O-GlcNAcylated protein levels measured after 6 hrs by Hoechst 33342 dye based fluorescence analysis; type: cell-based
In short: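 Janssen HEK293 line inducible for P301L human Tau 2N4R, seeded two days before at 4000 cells/well in low-glucose assay medium. Compound exposure 6 h with 0.2% DMSO. Cells fixed with 4% PFA, permeabilized, then stained with CTD110.6 anti-O-GlcNAc (1/1000, 4 °C overnight) and a fluorescent secondary. Readout was 488 nm intensity over nine fields; Hoechst nuclei counted. Thiamet-G 200 μM defined maximum. IC50 by nonlinear regression.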

[2] = Inhibition of clostridium perfringens OGA using FM-GlcNAc as substrate preincubated for 60 mins followed by addition of substrate and measured after 6 hrs by fluorescence assay
in vitro [3] = details: mouse, liver microsomes, CLH
P-gp (MDR1) = assay: Efflux ratio of apparent permeability across basolateral to apical over apical to basolateral side in MDCK2-MDR1 cells at 5 uM measured after 120 mins in absence of P-gp inhibitor GF120918 by LC-MS/MS analysis; details: dog, MDCK-MDR1
in vitro [4] = details: human, liver microsomes, CLH
[5] = Dissociation constant, pKa of the compound; type: physicochemical
[6] = Kinetic solubility of compound at pH 2; type: physicochemical; details: buffer, read-out: Kinetic_solubility
[7] = Kinetic solubility of compound at pH 7.4; type: physicochemical; details: buffer, read-out: Kinetic_solubility
[8] = Clearance in male CD1 mouse at 1 mg/kg, iv compound dissolved in saline measured after 24 hrs by LC-MS/MS analysis; type: ADME, organism-based; details: in vivo
In short: (§1)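 Single 1 mg/kg iv dose in 0.9% saline to three male CD1 mice. Blood sampled at 0.117, 0.333, 1, 2, 4, 7 and 24 h. Plasma prepared by acetonitrile protein precipitation and analysed by qualified LC-MS/MS.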

[9] = AUC (0 to last) in male CD1 mouse at 30 mg/kg, po compound dissolved in water measured after 24 hrs by LC-MS/MS analysis; type: ADME, organism-based; parameters: route oral, time 24 hrs, dose 30 mg/kg; details: in vivo
In short: (§2)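 Three male CD1 mice per arm; oral solution in water adjusted to about pH 4. Blood taken at 0.5, 1, 2, 4, 7 and 24 h. Plasma protein-precipitated with acetonitrile and the supernatant quantified by qualified LC-MS/MS.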

[10] = Cmax in male CD1 mouse at 30 mg/kg, po compound dissolved in water measured after 24 hrs by LC-MS/MS analysis; type: ADME, organism-based; parameters: route oral, dose 30 mg/kg, time 24 hrs; details: in vivo; in short: as §2
[11] = Volume of distribution at steady state in male CD1 mouse at 1 mg/kg, iv compound dissolved in saline measured after 24 hrs by LC-MS/MS analysis; type: ADME, organism-based; details: in vivo, read-out: Vdss; in short: as §1
[12] = Oral bioavailability in male CD1 mouse at 30 mg/kg, compound dissolved in water measured after 24 hrs by LC-MS/MS analysis; type: ADME, organism-based; details: in vivo
In short: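 Male CD1 mice, three per arm: 1 mg/kg iv in 0.9% saline and 30 mg/kg po as a solution in water adjusted to about pH 4. Serial blood to 24 h. Plasma levels measured by LC-MS/MS after acetonitrile precipitation. Bioavailability derived from iv and po exposure.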

Chain of Protein O-GlcNAcase (O60502 whole entry, looked up, stated change not applied): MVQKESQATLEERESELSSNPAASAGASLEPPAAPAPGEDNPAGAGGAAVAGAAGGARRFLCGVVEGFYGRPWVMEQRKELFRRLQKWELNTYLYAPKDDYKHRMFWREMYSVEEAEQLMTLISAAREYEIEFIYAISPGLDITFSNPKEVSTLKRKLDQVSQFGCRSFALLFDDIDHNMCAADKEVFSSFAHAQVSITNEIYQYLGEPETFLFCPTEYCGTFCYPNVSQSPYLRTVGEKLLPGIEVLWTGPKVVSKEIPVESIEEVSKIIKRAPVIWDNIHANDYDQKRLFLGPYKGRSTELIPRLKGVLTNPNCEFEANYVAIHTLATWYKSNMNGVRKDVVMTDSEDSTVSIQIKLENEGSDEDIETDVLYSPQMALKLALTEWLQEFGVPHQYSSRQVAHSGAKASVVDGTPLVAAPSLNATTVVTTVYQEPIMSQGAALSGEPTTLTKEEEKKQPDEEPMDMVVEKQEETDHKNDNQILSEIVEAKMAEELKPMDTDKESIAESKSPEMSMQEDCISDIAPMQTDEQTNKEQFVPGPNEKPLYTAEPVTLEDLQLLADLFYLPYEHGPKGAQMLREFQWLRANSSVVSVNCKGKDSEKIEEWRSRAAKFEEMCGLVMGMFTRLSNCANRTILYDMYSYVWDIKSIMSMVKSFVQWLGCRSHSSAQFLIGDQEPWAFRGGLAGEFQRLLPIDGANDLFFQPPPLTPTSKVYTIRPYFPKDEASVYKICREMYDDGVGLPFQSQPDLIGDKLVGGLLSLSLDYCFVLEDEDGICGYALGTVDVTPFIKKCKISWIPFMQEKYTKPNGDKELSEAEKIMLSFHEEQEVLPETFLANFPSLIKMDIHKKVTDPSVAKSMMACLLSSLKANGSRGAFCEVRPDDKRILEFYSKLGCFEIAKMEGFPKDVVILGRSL

Row | SMILES | IC50 [1] [nM] | IC50 (Protein O-GlcNAcase) [nM] | other results
1 | Cc1cc(N2CCC3(CCN(Cc4ccc5c(c4)OCO5)C3)C2)n2ncnc2n1 (configuration not stated) | 129 | > 1000 | –
2 | CC(=O)Nc1ncc(CN2CCC3(CCC(Cc4cc(C)nc(C)c4)C3)C2)s1 (configuration not stated) | 309 | 537 | –
3 | CC(=O)Nc1ncc(CN2CC3(CCN(c4cc(C)nc5ncnn45)C3)C2)s1 | 34 | 10000 | IC50 [2]: 3300 nM
4 | CC(=O)Nc1ncc(CN2CC[C@]3(C2)C[C@@H](Cc2cc(C)nc(C)c2)C3)s1 | 209 | 295 | –
5 | CC(=O)Nc1ncc(CN2CCC3(C2)CN(c2cc(C)nc4ncnn24)C3)s1 | 41 | 9330 | –
6 | CC(=O)Nc1ncc(CN2CC[C@]3(C2)C[C@@H](Oc2cc(C)nc(C)c2)C3)s1 | 550 | – | –
7 | CC(=O)Nc1ncc(CN2CCC3(CCN(c4cc(C)nc5ncnn45)C3)C2)s1 (configuration not stated) | 4 | 575 | microsomal CLint at 1 h, 1 µM (in vitro [3]): < 13 µL/min/mg; efflux ratio at 2 h, 5 µM (P-gp (MDR1)): 13.5; microsomal CLint at 1 h, 1 µM (in vitro [4]): < 8 µL/min/mg; IC50 [2]: 290 nM
8 | CC(=O)Nc1ncc(CN2CC[C@]3(C2)C[C@H](Oc2cc(C)nc(C)c2)C3)s1 | 1000 | – | –
9 | CC(=O)Nc1ncc(CN2CCC3(CCC(COc4cc(C)nc(C)c4)C3)C2)s1 (configuration not stated) | 135 | 501 | –
10 | CC(=O)Nc1ncc(CN2CC[C@]3(C2)C[C@H](Cc2cc(C)nc(C)c2)C3)s1 | 204 | 240 | –
11 | CC(=O)Nc1ncc(CN2CCC3(CCC(c4cc(C)nc(C)c4)C3)C2)s1 (configuration not stated) | 66 | 214 | –
12 | CC(=O)Nc1ncc(CN2CCC3(CC(c4cc(C)nc(C)c4)CO3)C2)s1 (configuration not stated) | 21 | 603 | –
13 | CC(=O)Nc1ncc(CN2CCC3(CCN(c4cc(C)nc(C)c4)C3)C2)s1 (racemic) | 6 | 141 | pKa [5]: 10.4; microsomal CLint at 1 h, 1 µM (in vitro [3]): < 8 µL/min/mg; efflux ratio at 2 h, 5 µM (P-gp (MDR1)): 1.6; microsomal CLint at 1 h, 1 µM (in vitro [4]): < 8 µL/min/mg
14 | CC(=O)Nc1ncc(CN2CCC3(CCN(c4cc(C)nc(C)n4)C3)C2)s1 (racemic) | 13 | 170 | –
15 | CC(=O)Nc1ncc(CN2CCC3(CCN(c4cc(C)nc5ccccc45)C3)C2)s1 (racemic) | 9 | 39 | solubility kinetic [6]: 87 µM (≈ 36.7 µg/mL); solubility kinetic [7]: 71 µM (≈ 29.9 µg/mL)
16 | Cc1cc(N2CCC3(CCN(Cc4ccc5sc(C)nc5c4)C3)C2)n2ncnc2n1 (racemic) | 22 | > 1000 | –
17 | CC(=O)Nc1ncc(CN2CCC3(CCN(c4cc(C)nc(C(F)(F)F)c4)C3)C2)s1 (racemic) | 19 | 380 | microsomal CLint at 1 h, 1 µM (in vitro [3]): 55 µL/min/mg; efflux ratio at 2 h, 5 µM (P-gp (MDR1)): 32.2; microsomal CLint at 1 h, 1 µM (in vitro [4]): 46 µL/min/mg
18 | CC(=O)Nc1ncc(CN2CCC3(CC(COc4cc(C)nc(C)c4)C3)C2)s1 (racemic) | 316 | – | –
19 | CC(=O)Nc1ncc(CN2CC[C@]3(C[C@H](Oc4cc(C)nc(C)c4)CO3)C2)s1 (racemic) | 30 | 537 | –
20 | CC(=O)Nc1ncc(CN2CCC3(CC(c4cc(C)nc(C)c4)C3)C2)s1 (racemic) | 36 | 182 | –
21 | CC(=O)Nc1ncc(CN2CCC3(CCN(c4cc(C)n5ccnc5n4)C3)C2)s1 (racemic) | 1 | 437 | microsomal CLint at 1 h, 1 µM (in vitro [3]): 16 µL/min/mg; efflux ratio at 2 h, 5 µM (P-gp (MDR1)): 1.2; microsomal CLint at 1 h, 1 µM (in vitro [4]): < 8 µL/min/mg
22 | Cc1cc(N2CCC3(CCNC3)C2)n2ncnc2n1 (racemic) | 3240 | > 10000 | –
23 | COc1cc(N2CCC3(CCN(Cc4cnc(NC(C)=O)s4)C3)C2)cc(C)n1 (racemic) | 6 | 56 | microsomal CLint at 1 h, 1 µM (in vitro [3]): 12 µL/min/mg; efflux ratio at 2 h, 5 µM (P-gp (MDR1)): 27.7; microsomal CLint at 1 h, 1 µM (in vitro [4]): < 8 µL/min/mg
24 | CC(=O)Nc1ncc(CN2CCC3(CCN(c4cc(C)cc(C)n4)C3)C2)s1 (racemic) | 4 | 46 | microsomal CLint at 1 h, 1 µM (in vitro [3]): 264 µL/min/mg; efflux ratio at 2 h, 5 µM (P-gp (MDR1)): 24.8; microsomal CLint at 1 h, 1 µM (in vitro [4]): 101 µL/min/mg
25 | Cc1cc(N2CCC3(CCN(Cc4ccc5nccnc5c4)C3)C2)n2ncnc2n1 (racemic) | 74 | > 10000 | –
26 | CC(=O)Nc1ncc(CN2CC[C@]3(C[C@@H](Oc4cc(C)nc(C)c4)CO3)C2)s1 (racemic) | 209 | – | –
27 | CC(=O)Nc1ncc(CN2CCC3(CCN(c4cc(C)nc5ccccc45)C3)C2)s1 (single isomer, unassigned; (+)) | 5 | 17 | microsomal CLint at 1 h, 1 µM (in vitro [3]): 15 µL/min/mg; clearance [8]: 55.8 mL/min/kg; AUC(0-t) at 24 h [9]: 1940 ng·h/mL; Cmax [10]: 331 ng/mL; microsomal CLint at 1 h, 1 µM (in vitro [4]): < 8 µL/min/mg; Vd [11]: 17.8 L/kg; bioavailability [12]: 23.1%
28 | CC(=O)Nc1ncc(CN2CCC3(CCN(c4cc(C)nc5ccccc45)C3)C2)s1 (single isomer, unassigned; (-)) | 25 | 263 | –
